pIC50, pKi: −log10 of the molar value.
Legend:
CaMKIIδ [1] = target: T1, CaMKIIδ (Homo sapiens, UniProt Q13557); type: biochemical; conditions: read-out: inhibition of CaMKIIδ enzyme activity
CaMKIIδ [2] = target: T1, CaMKIIδ; experiment: Radiometric kinase assay; type: biochemical
Summary of the method: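 Outsourced radiometric assay using conventional filter-binding, which directly measures kinase catalytic activity toward a specific substrate. Run as a concentration-dependent study.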

β subtype of CaMKII [3] = conditions: cited from earlier work; for kinase activity, β subtype of CaMKII: at 0.5 μM
300 kinases = conditions: at 0.5 μM; cited from earlier work
δ subtype of CaMKII [4] = conditions: cited from earlier work; for kinase activity, δ subtype of CaMKII: at 0.5 μM
α subtype of CaMKII = conditions: cited from earlier work; for kinase activity, α subtype of CaMKII: at 0.5 μM
β subtype of CaMKII [5] = conditions: cited from earlier work; for activity against β subtype of CaMKII: at 1 μM; for inhibition of β subtype of CaMKII: at 10 μM
CaMKIIγ = conditions: at 0.5 μM; cited from earlier work
γ subtype of CaMKII = conditions: cited from earlier work; for activity against γ subtype of CaMKII: at 1 μM; for inhibition of γ subtype of CaMKII: at 10 μM
CaMKII = conditions: cited from earlier work
δ subtype of CaMKII [6] = conditions: cited from earlier work; for activity against δ subtype of CaMKII: at 1 μM; for inhibition of δ subtype of CaMKII: at 10 μM

Row | SMILES | inhibition at 50 µM (CaMKIIδ [1]) [%] | pIC50 (CaMKIIδ [2]) | IC50 for inhibition of CaMKIIδ enzyme activity (CaMKIIδ [2]; concentration-dependent study, radiometric assay) | inhibition of kinase activity, β subtype of CaMKII (β subtype of CaMKII [3]; at 0.5 μM in the RBC study) | number of different kinases with more than 60 percent inhibition (300 kinases) [kinases] | number of different kinases with more than 80 percent inhibition (300 kinases) [kinases] | inhibition of kinase activity, δ subtype of CaMKII (δ subtype of CaMKII [4]; at 0.5 μM in the RBC study) | inhibition of kinase activity, α subtype of CaMKII (α subtype of CaMKII; at 0.5 μM in the RBC study) | kinase activity, β subtype of CaMKII (β subtype of CaMKII [3]) [%] | activity against β subtype of CaMKII (β subtype of CaMKII [5]) | inhibition of β subtype of CaMKII (β subtype of CaMKII [5]) [%] | kinase activity, γ subtype of CaMKII (CaMKIIγ) [%] | kinase activity, δ subtype of CaMKII (δ subtype of CaMKII [4]) [%] | activity against γ subtype of CaMKII (γ subtype of CaMKII) | inhibition of γ subtype of CaMKII (γ subtype of CaMKII) [%] | kinase activity, α subtype of CaMKII (α subtype of CaMKII) [%] | pKi (CaMKII) | activity against δ subtype of CaMKII (δ subtype of CaMKII [6]) | inhibition of δ subtype of CaMKII (δ subtype of CaMKII [6]) [%] | pIC50 (CaMKII)
1 | CCN(CC)CCCC(C)Nc1nc(/C=C/c2ccccc2)nc2cc(Cl)ccc12 (stereo not shown) [Compound 1, (E)-N4-(7-chloro-2-styrylquinazolin-4-yl)-N1,N1-diethylpentane-1,4-diamine] | ≥ 50 | ~5.30 | single-digit micromolar | – | – | – | – | – | – | – | – | – | – | – | – | – | – | – | – | –
2 | CN(C)S(=O)(=O)c1ccc2c(c1)/C(=C/c1cc3c([nH]1)CCCC3)C(=O)N2 [SU6656] | – | – | – | ~ 30% | 38 | 19 | ~ 30% | ~ 30% | – | – | – | – | – | – | – | – | – | – | – | –
3 | CN([C@@H](Cc1ccc(OS(=O)(=O)c2cccc3cnccc23)cc1)C(=O)N1CCN(c2ccccc2)CC1)S(=O)(=O)c1cccc2cnccc12 [KN-62] | – | – | – | – | – | – | – | – | 90 | Neither compound showed activity | 22 | 90 | 90 | Neither compound showed activity | 13 | 90 | 6.05 | Neither compound showed activity | 9 | –
4 | COc1ccc(S(=O)(=O)N(CCO)c2ccccc2CN(C)CC=Cc2ccc(Cl)cc2)cc1 [KN-93] | – | – | – | – | – | – | – | – | 90 | Neither compound showed activity | 80 | 90 | 90 | Neither compound showed activity | 33 | 90 | 6.43 | Neither compound showed activity | 53 | 5.40 to 6.00
